According to ChEMBL document CHEMBL1142414, “Comprehensive mechanistic analysis of hits from high-throughput and docking screens against beta-lactamase” (J Med Chem, 2008):

How the values were obtained:
[1] = Inhibition of beta-lactamase AmpC
Procedure, shortened: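 Cuvette assay with 1 nM AmpC β-lactamase and 200 µM nitrocefin, Triton X-100 at either 0.00002 or 0.1%. Compound and enzyme preincubated 5 min, then substrate added to start the reaction.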

Cruzipain [2] = target: T1, Cruzipain (Trypanosoma cruzi, UniProt P25779); test: Inhibition of cruzain in presence of 0.01% Triton X-100
T1 sequence (P25779 whole entry): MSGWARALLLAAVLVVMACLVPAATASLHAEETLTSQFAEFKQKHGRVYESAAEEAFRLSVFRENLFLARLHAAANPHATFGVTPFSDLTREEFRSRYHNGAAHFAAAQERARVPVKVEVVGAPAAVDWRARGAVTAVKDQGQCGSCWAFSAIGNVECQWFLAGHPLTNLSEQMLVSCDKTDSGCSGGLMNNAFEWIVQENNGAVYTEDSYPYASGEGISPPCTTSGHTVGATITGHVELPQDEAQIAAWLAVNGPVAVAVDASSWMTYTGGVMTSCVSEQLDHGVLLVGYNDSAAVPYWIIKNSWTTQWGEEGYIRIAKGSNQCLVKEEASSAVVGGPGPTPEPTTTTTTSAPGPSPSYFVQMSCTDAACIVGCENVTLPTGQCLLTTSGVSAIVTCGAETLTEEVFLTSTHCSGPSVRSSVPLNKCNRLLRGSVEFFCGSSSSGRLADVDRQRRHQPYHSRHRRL
Procedure, shortened: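 Recombinant cruzain (10 nM) in 0.1 M sodium acetate pH 5.5 with 5 mM DTT and 0.01% Triton X-100, substrate 2.5 µM Z-Phe-Arg-AMC. Cleavage read fluorimetrically in 96-well format, excitation 355 nm, emission 460 nm.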

[3] = Inhibition of malate dehydrogenase in presence of 0.1% Triton X-100
Procedure, shortened: (§1)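 Malate dehydrogenase (2 nM) incubated 5 min with inhibitor, then reaction started with 200 µM oxaloacetic acid plus 200 µM NADH. In the no-preincubation variant, inhibitor, oxaloacetate and NADH were mixed first and enzyme was added last. NADH consumption followed at 340 nm.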

Cruzipain [4] = target: T1, Cruzipain; test: Inhibition of cruzain
[5] = Inhibition of chymotrypsin in presence of 0.1% Triton X-100
Procedure, shortened: (§2)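 Chymotrypsin (28 nM) preincubated 5 min with inhibitor, then reaction started with 200 µM N-succinyl-Ala-Ala-Pro-Phe p-nitroanilide. In the no-preincubation variant, inhibitor and substrate were mixed first and enzyme was added to start. Progress read at 410 nm.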

[6] = Inhibition of chymotrypsin; procedure, shortened: as §2
[7] = Inhibition of beta-lactamase AmpC in presence of 0.1% Triton X-100
Procedure, shortened: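 Cuvette assay with 1 nM AmpC β-lactamase and 200 µM nitrocefin, Triton X-100 at either 0.00002 or 0.1%. Compound and enzyme preincubated 5 min, then substrate added to start the reaction. Nitrocefin hydrolysis read at 482 nm by UV–visible spectrophotometry at room temperature.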

[8] = Inhibition of malate dehydrogenase; procedure, shortened: as §1

Compound	Ki [1]	IC50 (Cruzipain [2])	IC50 [3]	IC50 (Cruzipain [4])	IC50 [5]	IC50 [6]	IC50 [1]	IC50 [7]	IC50 [8]
O=C(O)C(Cc1ccccc1)N1C(=O)c2ccccc2C1=O (racemic)	830 µM	–	–	–	–	–	–	–	–
CCOC(=O)SC1=N/C(=C/c2ccc(N(C)C)cc2)C(=O)S1	–	73 µM	> 600 µM	< 1 µM	8 µM	< 1 µM	60 µM	> 600 µM	200 µM
CN(C)C/C=C(\c1ccc(Br)cc1)c1cccnc1	–	–	–	–	–	> 600 µM	> 600 µM	–	–
COc1cccc(-c2nccc(-n3ccnc3)n2)c1	–	–	–	–	–	> 600 µM	> 600 µM	–	–
COc1cc2c(=O)n(Cc3ccco3)c(=O)n(CC(=O)c3cccc(Br)c3)c2cc1OC	–	–	–	–	–	–	> 600 µM	–	–
CCCC12CN(C(=O)c3ccc(OC)cc3)CC(C)(CN(C(=O)c3ccc(OC)cc3)C1)C2=O	–	> 600 µM	–	> 600 µM	> 600 µM	< 1 µM	15 µM	95 µM	> 600 µM
Cc1ccc(C)n1C(Cc1ccccc1)C(=O)O (stereo not drawn)	–	> 600 µM	> 600 µM	< 1 µM	> 600 µM	570 µM	95 µM	> 600 µM	15 µM
CS(=O)(=O)N1CCC(C(=O)N2CCC(Cc3ccccc3)CC2)CC1	–	–	–	–	> 600 µM	> 600 µM	> 600 µM	> 600 µM	–
O=C(O)c1ccc2c(c1)C(=O)N(C(Cc1ccccc1)C(=O)O)C2=O (racemic)	210 µM	–	–	–	–	–	–	–	–
O=C(O)c1ccc2c(c1)C(=O)N(C(Cc1ccc(O)cc1)C(=O)O)C2=O (racemic)	140 µM	> 10000 µM	–	> 10000 µM	–	> 10000 µM	–	210 µM	–
O=C(O)c1ccc2c(c1)C(=O)N([C@H](Cc1cccc3ccccc13)c1nnn[nH]1)C2=O	41 µM	–	–	–	–	–	–	–	–
Cc1occc1C(=O)n1nnc2ccccc21	–	< 600 µM	> 600 µM	106 µM	< 1 µM	< 1 µM	20 µM	38 µM	65 µM
COc1ccc(-c2cc(C(=O)NCc3ccccc3)no2)cc1OC	–	–	–	–	–	> 600 µM	> 600 µM	–	–
CC(C)C[C@H](N)c1nnc(S(=O)(=O)Cc2ccc(F)cc2)o1	–	–	–	–	170 µM	270 µM	600 µM	600 µM	> 600 µM
CC(C)(C)OC(=O)NCCc1nnc(S(=O)(=O)Cc2ccc(Cl)cc2Cl)o1	–	470 µM	–	95 µM	< 1 µM	< 1 µM	< 1 µM	< 1 µM	> 600 µM
O=C(O)c1ccc2c(c1)C(=O)N([C@H](Cc1ccc3ccccc3c1)C(=O)O)C2=O	14 µM	–	–	–	–	–	–	–	–
O=C(Nc1nc2n(n1)C(c1ccccc1)C=C(c1ccccc1)N2)c1ccco1 (stereo not drawn)	–	–	–	–	27 µM	7 µM	< 600 µM	< 600 µM	–
N#Cc1cccc(-c2nc(NCc3cccnc3)c3ccccc3n2)c1	–	–	–	–	–	> 600 µM	> 600 µM	–	–
CCOc1ccccc1CNC(=O)c1cc2occc2n1C	–	–	–	–	–	–	> 600 µM	–	–
CCOC(=O)/C(C(C)=O)=C1\OC(=O)c2ccccc21	–	< 600 µM	–	< 600 µM	–	–	43 µM	58 µM	–
O=c1oc2c(O)c(O)cc3c(=O)oc4c(O)c(O)cc1c4c23 [ELLAGIC ACID]	–	220 µM	106 µM	64 µM	< 600 µM	470 µM	146 µM	> 600 µM	55 µM

Compound	Ki [1]	IC50 (Cruzipain [2])	IC50 [3]	IC50 (Cruzipain [4])	IC50 [5]	IC50 [6]	IC50 [1]	IC50 [7]	IC50 [8]
O=C(O)C1=CC(=C(c2ccc(O)c(C(=O)O)c2)c2ccc(O)c(C(=O)O)c2)C=CC1=O [AURINTRICARBOXYLIC ACID]	–	28 µM	30 µM	53 µM	> 600 µM	184 µM	120 µM	> 600 µM	5 µM
CC(C)CC(C(=O)O)N1C(=O)c2ccc(C(=O)O)cc2C1=O (racemic)	1200 µM	–	–	–	–	–	–	–	–
O=C(O)c1ccc2c(c1)C(=O)N([C@@H](Cc1ccc(O)cc1)C(=O)O)C2=O	158 µM	–	–	–	–	–	–	–	–
CC(C)[C@H](NC(=O)OC(C)(C)C)c1nnc(S(=O)(=O)Cc2c(F)cccc2Cl)o1 (stereo in doubt)	–	< 1 µM	–	< 1 µM	–	–	–	–	–
COc1cccc(-c2ccc3ncnc(NCc4ccc(OC)cc4OC)c3c2)c1	–	–	–	–	–	> 600 µM	> 600 µM	–	–
O=C(O)CN1C(=O)c2ccc(C(=O)O)cc2C1=O	6900 µM	–	–	–	–	–	–	–	–
O=C(O)c1ccc2c(c1)C(=O)N(CCc1ccc(O)cc1)C2=O	360 µM	–	–	–	–	–	–	–	–
CC(C)[C@H](NC(=O)OC(C)(C)C)c1nnc(S(=O)(=O)Cc2c(F)cccc2Cl)o1 (stereo in doubt; 1)	–	< 1 µM	> 600 µM	< 1 µM	< 1 µM	< 1 µM	< 1 µM	< 1 µM	> 600 µM
c1cc2c3c(c1)c1c(n3CCNC2)CCCC1	–	–	–	–	–	> 600 µM	> 600 µM	–	–
CSCCC(C(=O)O)N1C(=O)c2ccc(C(=O)O)cc2C1=O (racemic)	1300 µM	–	–	–	–	–	–	–	–
C[C@H]1[C@H]2C=C[C@@H]1[C@@H](C(=O)O)[C@@H]2c1c2ccc(=O)c(O)c-2oc2c(O)c(O)ccc12	–	45 µM	45 µM	95 µM	> 600 µM	67 µM	70 µM	> 600 µM	18 µM
CCOC(=O)C1=C(c2ccccc2)NC(SCC(=O)Nc2ccc(C)cc2)=C(C#N)C1c1ccco1 (stereo not drawn)	–	120 µM	106 µM	< 1 µM	> 600 µM	< 1 µM	22 µM	> 600 µM	5 µM
O=C(CC1(O)C(=O)Nc2cc(Cl)cc(Cl)c21)c1ccccc1O (stereo not drawn)	–	170 µM	–	73 µM	> 600 µM	> 600 µM	> 600 µM	> 600 µM	–
CC1=C/C(=C\c2ccc3c(c2)OCO3)C(=O)S1	–	–	–	–	–	> 600 µM	> 600 µM	–	–
S=C(S)OC1CC2CC1C1CCCC21 (stereo not drawn)	–	> 600 µM	–	15 µM	> 600 µM	270 µM	270 µM	> 600 µM	> 600 µM
N[C@@H](Cc1cc(-c2ccc(Cl)cc2Cl)cc(CP(=O)(O)O)c1O)C(=O)O	–	158 µM	–	77 µM	400 µM	270 µM	160 µM	220 µM	> 600 µM
O=C(NCCc1ccccc1)C1CCCN(S(=O)(=O)c2cccc3nsnc23)C1 (stereo not drawn)	–	–	–	–	345 µM	220 µM	> 600 µM	–	> 600 µM
COc1cccc2cc(C(=O)n3ccc(C)n3)c(=O)oc12	–	106 µM	–	120 µM	70 µM	70 µM	25 µM	20 µM	> 600 µM
O=C(O)c1ccc2c(c1)C(=O)N([C@H](Cc1c[nH]c3ccccc13)C(=O)O)C2=O	17 µM	–	–	–	–	–	–	–	–
O=C(Oc1cccnc1)c1cc2ccccc2oc1=O	–	90 µM	–	70 µM	37 µM	37 µM	55 µM	43 µM	–
CC(C)(C)OC(=O)NCc1nnc(S(=O)(=O)Cc2ccc(Cl)cc2Cl)o1	–	410 µM	> 600 µM	95 µM	< 1 µM	< 1 µM	< 1 µM	< 1 µM	> 600 µM
